High-throughput results deposited in PubChem by several laboratories.
HSF-1 act = increases HSF-1 driven luciferase reporter signal | NIH3T3-HGL HSF-1 luciferase reporter, MG132, 8 h; 100% = twice DMSO control signal | activation, % at 9 µM | 300,000 compounds, 1.7% hits;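 active means mean replicate activation of at least 50% with a set share of replicates each reaching 50%; inconclusive means only one of those two conditions met; inactive means mean below 50% and too few replicates reaching it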;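 further: 0% = median of the neutral control wells and 100% = twice that signal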
HSP90 inh = blocks HSP90-mediated luciferase refolding in reticulocyte lysate | 290,000 compounds, 0.91% hits | Rabbit reticulocyte lysate, luciferase refolding luminescence, 3 h | inhibition, % at 5.6 µM | AID 1789;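 active means inhibition above the screen-wide mean plus 3 SD, computed separately per campaign, cut at about 16% in these data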;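 further: 0% = DMSO wells and 100% = 60 µM geldanamycin wells; inhibitors lower the luminescence because luciferase stays unfolded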
HSF1 inh = HSF1 inhibition; NIH3T3-HGL HSE-luciferase, MG132-induced, luminescence 8 h; stronger effect = lower value; 300,000 compounds, 0.77% hits; activity change, negative = inhibition, % at 7.5 µM (by protocol);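 active means more than half of replicate wells show activity change below -50%, luminescence cut by over half; inconclusive means some wells, but at most half, below -50%; inactive means no replicate well below -50%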;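 further: luciferase reports HSF-1 transcriptional activity via heat shock element; 0% = median of DMSO wells and -100% = zero luminescence signal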
HKDC1 inhibitor = blocks human hexokinase HKDC1 activity | inhibition, % at 20 µM | AID 493160 | Q2TB90 | recombinant HKDC1, G6PDH/diaphorase resazurin coupled fluorescence | 340,000 compounds, 0.16% hits;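 active means inhibition above about 35% when tested at 20 µM, limit read from the data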;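 further: plate controls were DMSO wells with enzyme for no effect and DMSO wells lacking enzyme for full effect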
Target sequence (Q2TB90 whole entry, looked up): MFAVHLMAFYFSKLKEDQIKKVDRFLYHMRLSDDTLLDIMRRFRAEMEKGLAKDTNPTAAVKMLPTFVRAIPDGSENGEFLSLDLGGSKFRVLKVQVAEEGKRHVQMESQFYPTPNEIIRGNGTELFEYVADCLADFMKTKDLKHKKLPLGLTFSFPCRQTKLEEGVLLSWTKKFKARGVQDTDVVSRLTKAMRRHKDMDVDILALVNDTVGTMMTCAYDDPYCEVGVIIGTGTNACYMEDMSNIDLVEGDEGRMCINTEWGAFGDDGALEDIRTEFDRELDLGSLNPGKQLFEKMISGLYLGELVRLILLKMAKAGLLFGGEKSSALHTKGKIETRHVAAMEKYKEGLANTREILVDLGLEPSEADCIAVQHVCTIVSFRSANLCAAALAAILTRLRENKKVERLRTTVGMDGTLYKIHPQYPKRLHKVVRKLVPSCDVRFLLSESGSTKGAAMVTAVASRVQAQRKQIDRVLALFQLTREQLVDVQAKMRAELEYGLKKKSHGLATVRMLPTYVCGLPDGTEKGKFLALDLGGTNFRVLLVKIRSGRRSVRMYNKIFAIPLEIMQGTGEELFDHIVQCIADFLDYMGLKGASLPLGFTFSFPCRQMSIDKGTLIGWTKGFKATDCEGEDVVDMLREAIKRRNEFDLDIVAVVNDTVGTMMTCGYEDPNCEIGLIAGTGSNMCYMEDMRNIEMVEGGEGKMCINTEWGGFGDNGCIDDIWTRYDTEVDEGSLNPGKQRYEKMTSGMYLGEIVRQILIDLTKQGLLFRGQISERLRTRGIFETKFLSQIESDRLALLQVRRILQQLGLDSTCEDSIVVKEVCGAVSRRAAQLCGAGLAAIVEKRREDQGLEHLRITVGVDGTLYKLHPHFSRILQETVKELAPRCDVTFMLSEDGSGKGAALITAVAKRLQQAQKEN
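Test system: Recombinant HKDC1 (HK5) hexokinase enzyme, produced in-house | Input: HKDC1 at 5 µg/mL | Buffer or medium: Tris pH 8.0 buffer with MgCl2, Tween-20, BSA, BME | Schedule: 90 min reaction incubation at room temperature, dark | Technique: Resazurin-to-resorufin fluorescence via G6PDH and diaphorase coupling, 525/613 nm | Controls: DMSO wells with and without enzyme mix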
TbHK1 inh = T. brucei hexokinase 1 inhibition; recombinant TbHK1, G6PDH-coupled NADH A340; inhibition, % at 10 µM; 220,000 compounds, 0.11% hits; AID 1430;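 active means inhibition of 50% or more in the single-dose primary screen; inactive means inhibition below 50%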
Hsp70 activator = transcriptional activators of Hsp70; HeLa Hsp70 promoter luciferase reporter, luminescence; scaled: vehicle 0, proteasome-inhibitor control 100%; 200,000 compounds, 0.04% hits; activation, % at 10 µM;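 active means activation above the mean across all tested compounds plus 3 SD, cutoff set per campaign, cut at about 5.5% in these data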;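 further: 100% = MG132 at 30 µM as the positive control and 0% = DMSO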
* hit, by the source's call; ? = inconclusive; . = not tested or not shown. Shown are actives, neighbours in structure and some others; about 3.1% of the full set was active somewhere.

SMILES	HSF-1 act	HSP90 inh	HSF1 inh	HKDC1 inhibitor	TbHK1 inh	Hsp70 activator
O=C(COC(=O)c1ccc(Cl)nc1)c1ccc2c(c1)OCCO2	65*	5	41	-1	-4	0
O=C(/C=C/c1ccc(Cl)cc1Cl)Nc1cccc(S(=O)(=O)NC2=NCCC2)c1	63*	-2	24	-4	-4	0
Cc1ccc(OCC(=O)Nc2ccccc2F)cc1	56*	.	10	0	.	.
Cn1c(CO)cnc1SCC(=O)c1ccc(Cl)cc1	80*	4	48	-1	-4	0
CC1SC(c2ccc(Cl)cc2)NC1=O (configuration not stated)	68*	-3	24	-1	-1	0
Cc1ccc(S(=O)(=O)CCN2CCN(c3ccccc3)CC2)cc1	120*	-1	96	-3	.	.
CCn1c(=O)c2sccc2n(Cc2ccc(C)cc2)c1=O	-9	1	-1	-2	.	.
Cc1ccc2c(c1)sc(-c1ccc(N(C)C)cc1)[n+]2C	-17	7	-11	-4	.	.
CCOC(=O)N1c2ccccc2C=CC1OCC (configuration not stated)	-11	6	0	.	3	0
COc1cc(/C=N/Nc2nc3ccccc3[nH]2)cc(OC)c1O	149*	3	146	-2	-37	0
COc1ccc(N2CCN(C(c3cccs3)C(C)NS(=O)(=O)c3ccccc3)CC2)cc1 (configuration not stated)	82*	6	41	4	-2	-1
Cc1cccc(N2C(=O)CC(NNc3nc4ccccc4s3)C2=O)c1 (configuration not stated)	109*	3	49	3	-1	0
O=C(CSc1n[nH]c(-c2ccccc2)n1)Nc1ccccc1O	65*	-6	37	7	.	.
O=C(O)c1ccc(/C=N/NC(=O)c2ccc3c(c2)OCCO3)cc1	-11	2	-19	-5	.	.
COC(=O)c1ccc(N2CCN(C)CC2)c(NC(=O)COc2ccccc2Cl)c1	12	0	7	-5	.	.
Fc1ccc(C2c3[nH]c4ccccc4c3CCN2Cc2ccoc2)cc1 (configuration not stated)	4	-5	3	-7	-11	0
O=S(=O)(Nc1cccc2cccnc12)c1ccccc1	94*	5	73	15	.	.
CCOC(=O)c1sc(NC(=O)OC)c(C(=O)OC)c1C	6	0	-4	-5	-7	0
CSc1cccc(NC(=O)C2CCCN(S(=O)(=O)c3cccs3)C2)c1 (configuration not stated)	5	4	5	4	.	.
O=C(N/N=C/c1ccccc1Cl)c1cccc(F)c1	73*	-2	42	-13	3	0
Cc1ccnc(SCC(=O)c2ccc(Br)cc2)c1C#N	90*	0	53	1	-1	0
COCCn1c(SCC(=O)c2cc(C)n(C)c2C)nc2ccccc2c1=O	-77	-2	-72*	-4	-3	0
O=C(CSc1nnc(-c2ccco2)o1)N1CCCCC1	17	-1	12	-7	.	.
O=c1oc2cc(Oc3ccc(C(F)(F)F)cc3[N+](=O)[O-])ccc2c2c1CCC2	0	1	-3	-5	-5	0
COc1ccc(-c2cc3nc4n(c(=O)c3s2)CCCCC4)cc1	40	-3	18	5	-23	.
SMILES	HSF-1 act	HSP90 inh	HSF1 inh	HKDC1 inhibitor	TbHK1 inh	Hsp70 activator
Cc1cc(Nc2ccc(C)c(C)c2)c2ccccc2n1	-6	3	-8	1	.	.
CCc1ccc(C(C(=O)NC2CCCCC2)N(C(=O)c2csnn2)C2CC2)cc1 (configuration not stated)	-9	-2	1	-3	.	.
CN(Cc1c(C(=O)N/N=C/c2cccc(Cl)c2)nnn1-c1nonc1N)c1ccccc1	27	2	10	8	.	.
COc1ccc(CCN(C)C(=O)c2cc(=O)c3ccccc3o2)cc1OC	-9	-4	1	-3	.	.
Cc1ccc(C2/C(=C(/O)c3cnn(-c4ccccc4)c3C)C(=O)C(=O)N2CCCN2CCOCC2)o1 (configuration not stated)	32	-2	15	.	-13	.
CCc1ccccc1N(CC(=O)NCc1ccco1)C(=O)CCC(=O)Nc1ccccn1	-77	-2	-70*	-8	.	.
CCCS(=O)(=O)N1CCc2cc(OC)c(OC)cc2C1	-68	-1	-55*	0	-3	0
CCCc1cc(=O)n2[nH]c(-c3ccc(Cl)cc3)cc2n1	64*	-2	20	-1	.	.
Clc1ccc(-c2nnc(CCc3ccccc3)o2)c(Cl)c1	69*	0	35	20	4	0
CCn1nc(C(=O)NNC(=O)COc2ccccc2C)c2ccccc2c1=O	57*	1	22	-7	-1	0
CCC(C)(C)n1nnnc1C(c1cc2cc(C)cc(C)c2[nH]c1=O)N1CCCC1 (configuration not stated)	.	2	.	-5	-12	0
Cc1ccc(C(=O)N/C(=C\c2ccc(-c3ccccc3[N+](=O)[O-])o2)C(=O)NCCCN2CCOCC2)cc1	58*	9	20	8	.	.
COc1ccccc1NC(=S)N(Cc1ccco1)Cc1cc2cc(C)ccc2[nH]c1=O	99*	2	58	2	17	0
COCc1cc(C)nc(SCC(=O)Nc2ccc3c(c2)OCCO3)c1C#N	39	4	6	-2	.	.
COc1ccc(-c2cc3nc(C)n(N)c(=O)c3s2)cc1	-72	85*	-70*	-2	-30	.
Cc1cc2cc(CN(CCN(C)C)C(=S)NCc3ccco3)c(=O)[nH]c2cc1C	6	2	3	-5	-10	0
COc1cccc(-c2nn(C)c3sc(C(=O)N4CCOCC4)cc23)c1	-2	27*	-4	-3	-13	0
Cc1cccc(-n2ncc3c(N(C)C4CCCCC4)ncnc32)c1	-92	.	-91*	1	-7	.
Oc1ccc2ccccc2c1CN1CCN(c2ccccc2)CC1	375*	5	294	14	-4	0
COc1cc(C2Nc3ccc4ccccc4c3C3=C2C(=O)CC(C)(C)C3)ccc1OC(C)C(=O)O (configuration not stated)	20	0	4	7	.	.
Cc1cc(C)n(CCNC(=O)c2ccc3c(c2)OCO3)n1	58*	-4	11	-2	.	.
O=C(CCCCCN1C(=O)c2ccccc2C1=O)Nc1ccc2c(c1)OCCO2	-19	5	-2	1	4	0
Cc1c(C(=O)C(=O)NCCC2=CCCCC2)c2ccccc2n1C	16	2	13	-7	1	0
COc1ccc2nc(/N=C\N(C)C)sc2c1	15	-3	9	-3	-10	0
CC(C)CCN(C(=O)CNC(=O)c1cccs1)C(C(=O)NC1CCCC1)c1ccncc1 (configuration not stated)	-3	0	-5	-1	-8	0
